The data set can be described thus: Toxicity liver stage against HepG2, at 10uM. It is filed as cell-based. More on the design: test concentration 10 uM, cell line HepG2-A16-CD81EGFP. Particulars: human, HepG2-A16-CD81EGFP cells; read-out: INHIBITION
The method, boiled down: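 Uninfected HepG2-A16-CD81EGFP cells, 3 × 10^3 per well, 1536-well, plated on prespotted compound at 10 μM final, parasite-free screening media added to match infected plates; puromycin 10 μM positive, DMSO 0.5% negative; run in parallel with 48 h PbLuc assay at 37 °C, 5% CO2; viability by CellTiter-Glo luminescence, normalized to controls.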

As for `O=C(CC1CCCC1)N1CCCC(c2n[nH]c3nccnc23)C1` (centres undefined), the cytotoxicity at 10 µM is -2.6%.

For `CC(=O)N1CCN(c2cc(N(C)C)cnn2)CC1`, the cytotoxicity at 10 µM was 1.37%.

On to `CC(C)c1noc(CS(=O)(=O)CC(=O)NCCOc2ccccc2)n1`, for which the cytotoxicity at 10 µM was -10%.

Consider `CCN1C(=O)CCCC12CCCN(C(=O)c1ccoc1C)C2` (centres undefined), for which the cytotoxicity at 10 µM was -11.8%.

Turning to `CCOc1ccc(CN2CCc3nc4ccsc4c(=O)n3CC2)cc1`, the cytotoxicity at 10 µM is -6.74%.

With `Cc1nn(C)c2c(N3CCN(C(=O)NC4CCCCC4)CC3)ncnc12`, the cytotoxicity at 10 µM was 9.09%.

Take `CCC(=O)NCC(=O)NCC1(c2c(F)cccc2F)CCCC1`: the cytotoxicity at 10 µM is -0.147%.

In the case of `Cc1[nH]ncc1CCCNC(=O)N1CCC(C(N)=O)CC1`, the cytotoxicity at 10 µM was -3.62%.

Turning to `Cc1ccc(C(=O)N(C)C)cc1NC(=O)COCC1CC1`, the cytotoxicity at 10 µM turned out to be 2.95%.

Consider `NC(=O)c1nc(CN2CCOC(C(F)(F)F)C2)no1` (centres undefined), for which the cytotoxicity at 10 µM is -3.39%.

Consider `CCOc1ccc(SCCNS(=O)(=O)CC)cc1`, for which the cytotoxicity at 10 µM worked out at 2.71%.

Take `CC(CN1CCC2(CC1)N=C(N(C)C)NC2=O)c1ccccc1` (centres undefined): the cytotoxicity at 10 µM turned out to be 2.92%.

Consider `CN(C)CCNC(=O)c1cc(-c2cnc(N3CCOCC3)nc2)cn1C`, for which the cytotoxicity at 10 µM was -78.2%.

With `Cc1cc(C)n(CC(=O)N2CCCCC2CCN(C)C)c(=O)n1` (centres undefined), the cytotoxicity at 10 µM is -14.7%.

Take `CN(Cc1ccsc1)C(=O)CNC(=O)N1CCc2ccccc2C1`: the cytotoxicity at 10 µM was -2.9%.

On to `CCC(CO)N(Cc1cccs1)C(=O)Cc1ccc(O)cc1` (centres undefined), for which the cytotoxicity at 10 µM amounted to 6.57%.

Regarding `CCc1ccc(C(=O)N2CCN(CCO)CC2)o1`, the cytotoxicity at 10 µM is -5.22%.

Turning to `CCN(c1ccc(C(=O)N2CCCC2c2cnn(C)c2)cn1)C(C)C` (centres undefined), the cytotoxicity at 10 µM was -0.607%.

Take `O=C(c1ccoc1)N1CCC2(C1)CN(c1nccs1)C2`: the cytotoxicity at 10 µM amounted to 1.07%.

On to `COc1ccc(S(=O)(=O)C2CCN(C(=O)c3cc(C)cs3)CC2)cc1`, for which the cytotoxicity at 10 µM is 3.07%.

In the case of `CN(C)c1ccc(C(=O)N2CCCC(n3cncn3)C2)nn1` (centres undefined), the cytotoxicity at 10 µM was determined as 0.47%.

In the case of `Cc1nc(C)n(CCNC2CCN(c3ncnc4c(C)csc34)CC2)n1`, the cytotoxicity at 10 µM was 4.35%.

For `c1ccc(CCCN2CC(n3cccn3)C2)cc1`, the cytotoxicity at 10 µM is -3.83%.

On to `CC(c1ccccn1)N(C)Cc1ccc(CCC(C)(C)O)cc1` (centres undefined), for which the cytotoxicity at 10 µM turned out to be 1.82%.

With `Cc1noc(C)c1CCC(=O)N(C)C(C)c1cccs1` (centres undefined), the cytotoxicity at 10 µM turned out to be 7.93%.

For `Cc1ccc(-c2noc(CC[C@@H]3CCCN4CCCC[C@H]34)n2)nn1`, the cytotoxicity at 10 µM is -4.56%.

Regarding `Cc1cnccc1-n1nc(C(C)C)nc1CS(C)(=O)=O`, the cytotoxicity at 10 µM was determined as 0.999%.

For the compound `Cc1nc(CNCC2CNc3ccnn3C2)cs1` (centres undefined), the cytotoxicity at 10 µM was -8.71%.

Regarding `CN(C)[C@@H]1CO[C@H](CNC(=O)c2ccccc2)[C@H]1O`, the cytotoxicity at 10 µM was -1.9%.

For `CCn1c(N)nc2cc(C(=O)N3CCC(N4CCCC4)CC3)cnc21`, the cytotoxicity at 10 µM was -1.56%.

Regarding `CCC(CNC(=O)Cc1cc(C)on1)Oc1cccc(F)c1` (centres undefined), the cytotoxicity at 10 µM is -48.2%.

Turning to `COCCNc1ccccc1CNC(=O)C1CCCOC1` (centres undefined), the cytotoxicity at 10 µM is -8.3%.

With `O=C1NCCN1CCNCC1(O)CCCN(CCC2CCCCC2)C1=O` (centres undefined), the cytotoxicity at 10 µM was -1.04%.

On to `O=C(c1ccc(-n2ccnc2)cc1)N1CCN(c2cnccn2)CC1`, for which the cytotoxicity at 10 µM is -5.63%.

`CNC(=O)c1ccc(C2CN(c3cc(C)nc(N)n3)CCO2)nc1` (centres undefined): the cytotoxicity at 10 µM was determined as 2.02%.

For `Cn1cnc(S(=O)(=O)N2CCCc3c(F)cc(F)cc32)c1Cl`, the cytotoxicity at 10 µM was determined as 0.333%.

For `c1cncc(C2COC3(CCN(CC4CCOCC4)CC3)C2)c1` (centres undefined), the cytotoxicity at 10 µM is -10.4%.

As to `CCN(CC)C(=O)CN1CCCC1C(=O)N(C)C` (centres undefined), the cytotoxicity at 10 µM came out at 12.5%.

For the compound `Cc1nn(C)c2c(N3CCN(C(=O)C4CC4)CC3)ncnc12`, the cytotoxicity at 10 µM worked out at 9.02%.

Take `COCCCNc1c(-c2ccc(Cl)cc2)c(=O)c1=O`: the cytotoxicity at 10 µM worked out at 39.2%.

With `O=S1(=O)NC(c2ccnc(N3CCOCC3)n2)=Nc2ccccc21`, the cytotoxicity at 10 µM worked out at 10.8%.

`Cc1noc(C)c1CN(C)C(=O)Cn1c(=O)n(C)c2ccccc21`: the cytotoxicity at 10 µM is -4.32%.

Take `COCc1ncc(CN2CCC(Oc3ccccc3OC)CC2)cn1`: the cytotoxicity at 10 µM was -1.77%.

Turning to `CCc1ccc(C(=O)N2CCCN(Cc3nccn3CC)CC2)s1`, the cytotoxicity at 10 µM was -8.72%.

Regarding `OC(CNCCn1cccn1)c1ccc(F)c(F)c1` (centres undefined), the cytotoxicity at 10 µM was 2.05%.

Turning to `CCS(=O)(=O)CCNC(=O)C1(c2cccc(Cl)c2)CC1`, the cytotoxicity at 10 µM is -4%.

Consider `C=C(C)CN(CC)Cc1nc(C)no1`, for which the cytotoxicity at 10 µM was -15.8%.

`Cc1ccnc(C2CN(c3ccnc(C)n3)C2)n1`: the cytotoxicity at 10 µM is -2.4%.

For `CCCc1nnc(N2C[C@@H](C)[C@@](C)(O)C2)s1`, the cytotoxicity at 10 µM turned out to be 1.22%.

With `CCOCCC(=O)N1CCCN(c2ccccc2C)CC1`, the cytotoxicity at 10 µM is -7.68%.

`O=C(N1CCOCC1)N1CCc2ncnc(NC3CCC3)c2CC1`: the cytotoxicity at 10 µM was -1.92%.

As to `O=C(NCCNc1ncccn1)N1CC=C(c2ccccc2)CC1`, the cytotoxicity at 10 µM was 12.6%.

For the compound `O=C1[C@H]2CN(C3CCOCC3)C[C@H]2CN1Cc1ccncc1`, the cytotoxicity at 10 µM is -124%.

In the case of `CC(C)(C)c1nc(NS(=O)(=O)c2ccccc2F)no1`, the cytotoxicity at 10 µM is -1.45%.

On to `NCC(=O)N1CCCC1c1nccnc1Nc1ncccn1` (centres undefined), for which the cytotoxicity at 10 µM is -2.42%.

Turning to `CCCC1(C(=O)O)CCCN(C(=O)c2cc(Cl)ccc2F)C1` (centres undefined), the cytotoxicity at 10 µM came to 0.515%.

As to `CCn1nc(C)cc1C(=O)N1C[C@@H](CN(C)C)[C@@H](CO)C1`, the cytotoxicity at 10 µM was 3.3%.

For the compound `CCC(C)NC(=O)c1cc(S(=O)(=O)N2CCCC2)c(C)s1` (centres undefined), the cytotoxicity at 10 µM is -2.6%.

For the compound `CN(Cc1nc(C2CC2)no1)C(=O)c1cccc(CC2CCNCC2)c1`, the cytotoxicity at 10 µM was 2.74%.

Take `CCS(=O)(=O)NC[C@]12COC[C@H]1CN(Cc1ccccn1)C2`: the cytotoxicity at 10 µM is -72.5%.

As to `CC(Nc1cccc(CN2CCOC2=O)c1)C(=O)NC(N)=O` (centres undefined), the cytotoxicity at 10 µM is -7.44%.

As for `COCC(=O)N1CC(=O)c2sc(Nc3ccc(F)cc3F)nc2C1`, the cytotoxicity at 10 µM is -7.02%.

As for `Cc1cc(C)c2c(c1)C(NC(=O)CSc1nnc[nH]1)CCO2` (centres undefined), the cytotoxicity at 10 µM is -3.91%.

As to `COc1ccc(CN(Cc2ccccn2)Cc2cncn2C)cc1`, the cytotoxicity at 10 µM amounted to 9.65%.

In the case of `Cc1cc(C)c2c(c1)C(NCc1c(C)nn(C)c1N(C)C)CCO2` (centres undefined), the cytotoxicity at 10 µM was -4.07%.

As for `CC(C)c1nccn1C(C)C(=O)NC1CCOCC1` (centres undefined), the cytotoxicity at 10 µM was -2.07%.

In the case of `COc1ccc(CNC(=O)c2cc3c(nc2O)CCC(C)C3)cc1` (centres undefined), the cytotoxicity at 10 µM is -6.1%.

Turning to `CCOC(=O)NC(CNC(=O)c1cccnc1SC)CC(C)C` (centres undefined), the cytotoxicity at 10 µM amounted to 6.68%.

Take `Cc1cc(C)n(CC2CCCN2CCCc2nc3ccccc3o2)n1` (centres undefined): the cytotoxicity at 10 µM is -10.9%.

As for `O=C(NC1CCC1)[C@H]1C[C@H]2CN(C(=O)Nc3ccc(F)cc3)C[C@@H]1O2`, the cytotoxicity at 10 µM stood at 7.2%.

For `Cc1cc(C(=O)Nc2cccn(Cc3ccc(F)cc3)c2=O)no1`, the cytotoxicity at 10 µM came out at 3.15%.

As for `O=C1OCCN1CCSc1nnnn1C1CCOCC1`, the cytotoxicity at 10 µM was -48.4%.

In the case of `CCN(CC(=O)NCCc1nc(C)no1)Cc1ccc(Cl)cc1`, the cytotoxicity at 10 µM amounted to 2.27%.

Regarding `CC(=O)N1CCCCC[C@@H]2[C@@H]1[C@H](c1cccc(F)c1)CN2C(C)=O`, the cytotoxicity at 10 µM is 5.21%.

On to `CCOC1CCCN(C(=O)c2sccc2-n2cnnn2)C1` (centres undefined), for which the cytotoxicity at 10 µM was 4.39%.

Consider `Cc1n[nH]c(C)c1C1CCCN1C(=O)c1cc(Br)c[nH]1` (centres undefined), for which the cytotoxicity at 10 µM was -4.08%.

`Cc1nc2c(c(NC(C)C)n1)CCN(C(=O)c1cc[nH]n1)CC2`: the cytotoxicity at 10 µM came to 6.71%.

`CS(=O)(=O)CCN1CCCC1c1noc(C2CC2)n1` (centres undefined): the cytotoxicity at 10 µM is -6.82%.

For `CN(C(=O)c1ccc(Cl)cn1)c1ccccc1S(C)(=O)=O`, the cytotoxicity at 10 µM was -7.17%.

As for `Cn1cc(C(=O)NCc2cncc3c2CCNC3)cn1`, the cytotoxicity at 10 µM was -91.6%.

For the compound `Cn1c(N)c2c(=O)n(C)c(-c3ccccc3)cc2c(C#N)c1=O`, the cytotoxicity at 10 µM is 1.57%.

On to `COC(CNC(=O)C1CCCC1)c1ccc(C)s1` (centres undefined), for which the cytotoxicity at 10 µM amounted to 4.45%.

For the compound `Cc1ccnn1CC(=O)N(C)Cc1ccc(-n2cccn2)cc1`, the cytotoxicity at 10 µM amounted to 0.0616%.

As for `CCOc1ccc(N(CCC#N)C(=O)c2ccc(SC)nc2)cc1`, the cytotoxicity at 10 µM came to 5.93%.

With `CCS(=O)(=O)N1C[C@@H]2C[C@H](C(=O)N(C)C)[C@H](C1)O2`, the cytotoxicity at 10 µM was found to be 5.58%.

Regarding `O=C1CC(C2CCCCC2)c2c(n(C3CCCC3)[nH]c2=O)N1` (centres undefined), the cytotoxicity at 10 µM is -5.01%.

Turning to `Cc1nn(C2CCS(=O)(=O)C2)c(O)c1Cc1ccccc1Cl` (centres undefined), the cytotoxicity at 10 µM was -45.7%.

`CCn1ccnc1CN1CCCC1C(=O)Nc1nccs1` (centres undefined): the cytotoxicity at 10 µM was -6.7%.

`O=S(=O)(NCC1CCN(c2cnccn2)CC1)c1cccs1`: the cytotoxicity at 10 µM was found to be 6.28%.

As to `COc1ccc2c(c1)OCC(Cc1cnc(N)c(C)c1)C2` (centres undefined), the cytotoxicity at 10 µM is -1.23%.

Consider `CN(Cc1nnc(-c2ccco2)o1)CC1CCCN1c1cccnn1` (centres undefined), for which the cytotoxicity at 10 µM stood at 5.68%.

For the compound `CN(Cc1ccncc1)C(CO)c1cccc(F)c1` (centres undefined), the cytotoxicity at 10 µM came out at 2.35%.

For the compound `Cn1ccnc1CN1CCCC(CCCc2ccccn2)(C(N)=O)C1` (centres undefined), the cytotoxicity at 10 µM is 2.83%.

`CCNC(=O)[C@@H]1C[C@@H](NC(=O)Cc2ccncc2)CN1Cc1ccsc1`: the cytotoxicity at 10 µM was -0.368%.

On to `CC(C)(C)c1coc([C@@H]2COCCN2CC2CC2)n1`, for which the cytotoxicity at 10 µM was -10.1%.

`O=C1CCCN1CCCN1CCCC1Cn1cccn1` (centres undefined): the cytotoxicity at 10 µM is -1.82%.

For the compound `CCn1cnnc1C1CCN(C(=O)c2cc3c(s2)CCOC3)CC1`, the cytotoxicity at 10 µM was -6.37%.

As for `CC(C)c1cc(NC(=O)CN2CCn3c(nnc3C3CC3)C2)on1`, the cytotoxicity at 10 µM is -14.1%.

In the case of `Cc1c(Cl)cccc1S(=O)(=O)N1CCC2(CC1)OCCS2`, the cytotoxicity at 10 µM was determined as 4.19%.

The record behind these values is ChEMBL document CHEMBL4513216, “Probing the Open Global Health Chemical Diversity Library for Multistage-Active Starting Points for Next-Generation Antimalarials” (ACS Infect Dis, 2020).
